Source: ChEMBL document CHEMBL1129793, “Quantitative structure-activity relationships for the in vitro antimycobacterial activity of pyrazinoic acid esters” (J Med Chem, 1996)

test system: not listed separately; assay: Partition coefficient (logP); type: physicochemical; settings: octanol/water

With `CCOC(=O)c1cnc(Cl)cn1` as the compound, how does the logP read?
The logP was 1.19.

Which logP does the source give for `CCCCCCCCC(C)OC(=O)c1cnc(Cl)cn1` (stereo unspecified) here?
Its logP is 4.75.

Which logP does the source give for `CCCCCOC(=O)c1cnc(Cl)cn1` here?
Its logP is 2.73.

For `CCCCCCOC(=O)c1cnc(Cl)cn1`, which logP is on record?
The logP was 3.36.

For `CCCCCCCCC(CC)OC(=O)c1cnc(Cl)cn1` (stereo unspecified), which logP is on record?
Its logP is 5.99.

Which logP does the source give for `CCCCCCC(C)(CCCCC)OC(=O)c1cnc(Cl)cn1` (stereo unspecified) here?
The logP was 6.45.

With `CCCCCCCC(C)(CCCC)OC(=O)c1cnc(Cl)cn1` (stereo unspecified) as the compound, how does the logP read?
The logP was 6.44.

For `CCCCCCCCC(C)(CCCC)OC(=O)c1cnc(Cl)cn1` (stereo unspecified), which logP is on record?
Its logP is 7.05.

Which logP does the source give for `CCCCCCCC(C)(CCCCC)OC(=O)c1cnc(Cl)cn1` (stereo unspecified) here?
The logP was 6.96.

test system: Mycobacterium avium; assay: In vitro activity against Mycobacterium avium (MAC-101).; type: functional; settings: not given
Procedure, shortened: (§1)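 Broth macrodilution MIC. Cultures were grown in modified Middlebrook 7H10 broth (agar and malachite green omitted) with 10% OADC and 0.05% Tween 80, shaken at 37 °C for 3 days, then diluted in 7H10 broth to 1 Klett unit/mL. Test agents were dissolved in water or DMSO and filter-sterilised, then serially diluted 2-fold in 7H10 broth at pH 5.8. Tubes were shaken at 37 °C for 7–10 days, with a drug-free control. MIC was the lowest concentration with no visible turbidity, expressed in mmol/L.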

For `CCOC(=O)c1cnc(Cl)cn1`, which “Log 1/MMIC” value is on record?
Its value is 0.164.

Which “Log 1/MMIC” value does the source give for `CCCCCCCCC(C)OC(=O)c1cnc(Cl)cn1` (stereo unspecified) here?
Its value is 0.97.

With `CCCCCOC(=O)c1cnc(Cl)cn1` as the compound, how does the “Log 1/MMIC” value read?
Its value is 0.854.

For `CCCCCCOC(=O)c1cnc(Cl)cn1`, which “Log 1/MMIC” value is on record?
The value was 0.88.

With `CCCCCCCCC(CC)OC(=O)c1cnc(Cl)cn1` (stereo unspecified) as the compound, how does the “Log 1/MMIC” value read?
The value was 0.087.

Which “Log 1/MMIC” value does the source give for `CCCCCCC(C)(CCCCC)OC(=O)c1cnc(Cl)cn1` (stereo unspecified) here?
Its value is 0.726.

With `CCCCCCCC(C)(CCCC)OC(=O)c1cnc(Cl)cn1` (stereo unspecified) as the compound, how does the “Log 1/MMIC” value read?
The value was 0.124.

Which “Log 1/MMIC” value does the source give for `CCCCCCCCC(C)(CCCC)OC(=O)c1cnc(Cl)cn1` (stereo unspecified) here?
The value was 0.744.

Which “Log 1/MMIC” value does the source give for `CCCCCCCC(C)(CCCCC)OC(=O)c1cnc(Cl)cn1` (stereo unspecified) here?
Its value is 0.744.

test system: not listed separately; assay: T1/2 in equine serum; type: ADME, organism-based, Equus caballus; settings: horse
Procedure, shortened: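 Ester from a 1 mg/mL stock was mixed with 5% aqueous equine serum in 0.01 M KH2PO4, pH 7.2. Remaining ester was measured by isocratic reverse-phase HPLC (80% acetonitrile/20% 0.1 M sodium acetate, pH 5.0), with UV detection at 265 nm against a standard curve. Half-life is the time to 50% conversion to the acid.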

Which half-life does the source give for `CCOC(=O)c1cnc(Cl)cn1` here?
Its half-life is 1.83 h.

With `CCCCCCCCC(C)OC(=O)c1cnc(Cl)cn1` (stereo unspecified) as the compound, how does the half-life read?
The half-life was 0.395 h.

Which half-life does the source give for `CCCCCOC(=O)c1cnc(Cl)cn1` here?
Its half-life is 0.0533 h.

For `CCCCCCOC(=O)c1cnc(Cl)cn1`, which half-life is on record?
The half-life was 0.0367 h.

Which half-life does the source give for `CCCCCCCCC(CC)OC(=O)c1cnc(Cl)cn1` (stereo unspecified) here?
The half-life was 0.15 h.

With `CCCCCCC(C)(CCCCC)OC(=O)c1cnc(Cl)cn1` (stereo unspecified) as the compound, how does the half-life read?
Its half-life is 23.5 h.

Which half-life does the source give for `CCCCCCCC(C)(CCCC)OC(=O)c1cnc(Cl)cn1` (stereo unspecified) here?
Its half-life is 10 h.

With `CCCCCCCCC(C)(CCCC)OC(=O)c1cnc(Cl)cn1` (stereo unspecified) as the compound, how does the half-life read?
Its half-life is 19 h.

Which half-life does the source give for `CCCCCCCC(C)(CCCCC)OC(=O)c1cnc(Cl)cn1` (stereo unspecified) here?
Its half-life is 52.8 h.

test system: Mycobacterium tuberculosis; assay: In vitro activity against Mycobacterium tuberculosis (ATCC 27294); type: functional; settings: not given; procedure, shortened: as §1

With `CCOC(=O)c1cnc(Cl)cn1` as the compound, how does the “Log 1/MMIC” value read?
The value was 2.271.

For `CCCCCCCCC(C)OC(=O)c1cnc(Cl)cn1` (stereo unspecified), which “Log 1/MMIC” value is on record?
Its value is 3.697.

Which “Log 1/MMIC” value does the source give for `CCCCCOC(=O)c1cnc(Cl)cn1` here?
The value was 3.581.

Which “Log 1/MMIC” value does the source give for `CCCCCCOC(=O)c1cnc(Cl)cn1` here?
The value was 3.288.

Which “Log 1/MMIC” value does the source give for `CCCCCCCCC(CC)OC(=O)c1cnc(Cl)cn1` (stereo unspecified) here?
Its value is 3.097.

Which “Log 1/MMIC” value does the source give for `CCCCCCC(C)(CCCCC)OC(=O)c1cnc(Cl)cn1` (stereo unspecified) here?
The value was 2.232.

With `CCCCCCCC(C)(CCCC)OC(=O)c1cnc(Cl)cn1` (stereo unspecified) as the compound, how does the “Log 1/MMIC” value read?
Its value is 1.63.

With `CCCCCCCC(C)(CCCCC)OC(=O)c1cnc(Cl)cn1` (stereo unspecified) as the compound, how does the “Log 1/MMIC” value read?
The value was 2.249.

test system: Mycobacterium avium; assay: In vitro activity against Mycobacterium avium (ATCC 49601).; type: functional; settings: not given; procedure, shortened: as §1

For `CCOC(=O)c1cnc(Cl)cn1`, which “Log 1/MMIC” value is on record?
The value was 0.164.

Which “Log 1/MMIC” value does the source give for `CCCCCCCCC(C)OC(=O)c1cnc(Cl)cn1` (stereo unspecified) here?
The value was 0.97.

For `CCCCCOC(=O)c1cnc(Cl)cn1`, which “Log 1/MMIC” value is on record?
The value was 0.854.

With `CCCCCCOC(=O)c1cnc(Cl)cn1` as the compound, how does the “Log 1/MMIC” value read?
The value was 1.181.

Which “Log 1/MMIC” value does the source give for `CCCCCCCCC(CC)OC(=O)c1cnc(Cl)cn1` (stereo unspecified) here?
The value was 0.087.

With `CCCCCCC(C)(CCCCC)OC(=O)c1cnc(Cl)cn1` (stereo unspecified) as the compound, how does the “Log 1/MMIC” value read?
The value was 0.726.

For `CCCCCCCC(C)(CCCC)OC(=O)c1cnc(Cl)cn1` (stereo unspecified), which “Log 1/MMIC” value is on record?
Its value is 0.124.

For `CCCCCCCCC(C)(CCCC)OC(=O)c1cnc(Cl)cn1` (stereo unspecified), which “Log 1/MMIC” value is on record?
Its value is 0.744.

For `CCCCCCCC(C)(CCCCC)OC(=O)c1cnc(Cl)cn1` (stereo unspecified), which “Log 1/MMIC” value is on record?
Its value is 0.744.

test system: Mycobacterium tuberculosis; assay: In vitro activity against Mycobacterium tuberculosis (ATCC 35801); type: functional; settings: not given; procedure, shortened: as §1

Which “Log 1/MMIC” value does the source give for `CCCCCCCCC(C)OC(=O)c1cnc(Cl)cn1` (stereo unspecified) here?
The value was 2.776.

With `CCCCCOC(=O)c1cnc(Cl)cn1` as the compound, how does the “Log 1/MMIC” value read?
The value was 2.961.

For `CCCCCCOC(=O)c1cnc(Cl)cn1`, which “Log 1/MMIC” value is on record?
Its value is 3.288.

Which “Log 1/MMIC” value does the source give for `CCCCCCCCC(CC)OC(=O)c1cnc(Cl)cn1` (stereo unspecified) here?
Its value is 2.495.

Which “Log 1/MMIC” value does the source give for `CCCCCCCC(C)(CCCC)OC(=O)c1cnc(Cl)cn1` (stereo unspecified) here?
The value was 1.931.

For `CCCCCCCC(C)(CCCCC)OC(=O)c1cnc(Cl)cn1` (stereo unspecified), which “Log 1/MMIC” value is on record?
Its value is 1.948.

test system: Mycobacterium tuberculosis; assay: In vitro activity against Mycobacterium tuberculosis (ATCC 35828); type: functional; settings: not given; procedure, shortened: as §1

With `CCOC(=O)c1cnc(Cl)cn1` as the compound, how does the “Log 1/MMIC” value read?
The value was 1.067.

For `CCCCCCCCC(C)OC(=O)c1cnc(Cl)cn1` (stereo unspecified), which “Log 1/MMIC” value is on record?
Its value is 3.998.

With `CCCCCOC(=O)c1cnc(Cl)cn1` as the compound, how does the “Log 1/MMIC” value read?
The value was 3.262.

For `CCCCCCOC(=O)c1cnc(Cl)cn1`, which “Log 1/MMIC” value is on record?
Its value is 2.686.

With `CCCCCCCCC(CC)OC(=O)c1cnc(Cl)cn1` (stereo unspecified) as the compound, how does the “Log 1/MMIC” value read?
The value was 2.495.

For `CCCCCCC(C)(CCCCC)OC(=O)c1cnc(Cl)cn1` (stereo unspecified), which “Log 1/MMIC” value is on record?
Its value is 1.329.

For `CCCCCCCCC(C)(CCCC)OC(=O)c1cnc(Cl)cn1` (stereo unspecified), which “Log 1/MMIC” value is on record?
The value was 1.647.

Which “Log 1/MMIC” value does the source give for `CCCCCCCC(C)(CCCCC)OC(=O)c1cnc(Cl)cn1` (stereo unspecified) here?
The value was 1.647.

test system: Mycobacterium kansasii; assay: in vitro activity against Mycobacterium kansasii (SWK).; type: functional; settings: not given
Procedure, shortened: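 M. kansasii clinical isolate SWK was grown 3 days at 37 °C with shaking in modified Middlebrook 7H10 broth with 10% OADC and 0.05% Tween 80, then diluted. It was tested in serial 2-fold dilutions in 7H10 broth at pH 5.8, shaken at 37 °C for 7–10 days, with a drug-free control. MIC was the lowest concentration giving no visible turbidity, expressed in mmol/L.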

For `CCOC(=O)c1cnc(Cl)cn1`, which “Log 1/MMIC” value is on record?
The value was 1.97.

With `CCCCCCCCC(C)OC(=O)c1cnc(Cl)cn1` (stereo unspecified) as the compound, how does the “Log 1/MMIC” value read?
Its value is 3.378.

Which “Log 1/MMIC” value does the source give for `CCCCCOC(=O)c1cnc(Cl)cn1` here?
The value was 3.882.

For `CCCCCCOC(=O)c1cnc(Cl)cn1`, which “Log 1/MMIC” value is on record?
The value was 4.21.

With `CCCCCCCCC(CC)OC(=O)c1cnc(Cl)cn1` (stereo unspecified) as the compound, how does the “Log 1/MMIC” value read?
The value was 3.398.

With `CCCCCCC(C)(CCCCC)OC(=O)c1cnc(Cl)cn1` (stereo unspecified) as the compound, how does the “Log 1/MMIC” value read?
Its value is 1.63.

Which “Log 1/MMIC” value does the source give for `CCCCCCCC(C)(CCCC)OC(=O)c1cnc(Cl)cn1` (stereo unspecified) here?
The value was 1.329.

With `CCCCCCCCC(C)(CCCC)OC(=O)c1cnc(Cl)cn1` (stereo unspecified) as the compound, how does the “Log 1/MMIC” value read?
Its value is 1.346.
